# Most compounds without a hit are left out; they make up all but 4% or so of the library.
# MDM2 E3 inh: blocks human Mdm2 ubiquitin ligase activity; actives 0.11% (n = 210,000); signal enhancement, % at 5 µM; cell-based MDM2 ubiquitination luciferase reporter, 2 h; 0 = plate control, 100 = twice control, blank-subtracted; Q00987;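 active means signal enhancement of 30% or more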;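 further: luminescence tracks abundance of the self-degrading MDM2-luciferase fusion protein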
# Target sequence (Q00987 whole entry, looked up, the tested form may be a part): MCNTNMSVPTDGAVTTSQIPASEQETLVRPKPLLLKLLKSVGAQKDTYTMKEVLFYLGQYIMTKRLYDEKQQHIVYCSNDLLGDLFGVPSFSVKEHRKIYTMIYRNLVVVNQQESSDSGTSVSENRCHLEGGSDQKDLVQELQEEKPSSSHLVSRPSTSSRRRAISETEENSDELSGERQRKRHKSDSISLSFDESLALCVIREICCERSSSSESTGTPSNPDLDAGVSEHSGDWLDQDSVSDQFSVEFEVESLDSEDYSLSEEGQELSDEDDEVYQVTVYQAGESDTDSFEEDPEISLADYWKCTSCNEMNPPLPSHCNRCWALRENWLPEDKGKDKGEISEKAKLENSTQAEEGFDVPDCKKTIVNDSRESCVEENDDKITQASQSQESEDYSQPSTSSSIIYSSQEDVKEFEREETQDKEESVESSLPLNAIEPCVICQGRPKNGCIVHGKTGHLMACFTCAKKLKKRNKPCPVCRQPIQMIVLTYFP
#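 Assay system: stable mammalian line carrying autodegrading MDM2–luciferase fusion reporter; Input: 2000 cells in each well; Compound dosing: single-point 5 µM; Schedule: 2 h compound exposure at 37 °C; Signal: SteadyLite luciferase luminescence after 15 min room-temperature reagent incubation; Evaluation: % luminescence enhancement versus blank-corrected plate control mean; Benchmarks: plate controls and plate blanks.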
# RAM network inh: blocks the yeast RAM network; AID 868; inhibition, % at 50 µM; S. cerevisiae dse1pr::URA3 reporter, 5-FOA growth OD615, 2 d; analog-sensitive cbk1-as2 kinase mutant strain; actives 1.8% (n = 190,000);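 active means inhibition above a set limit, 3 SD over mean compound inhibition, cut at about 8.4% in these data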;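 further: 0% = DMSO-only wells with no growth and 100% = 10 µM 1-NA-PP1 full growth; inhibition rescues growth on 5-FOA so higher OD means more RAM inhibition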
# Insulin prom inh: TRM-6 insulin promoter activity inhibition; TRM-6 cells, insulin promoter-eGFP reporter, imaging; reporter expression induced with tamoxifen; inhibition, % at 2 µM; actives 0.9% (n = 130,000);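 active means inhibition above the mean plus 3 SD, with well images judged a real hit on visual review, cut at about 60% in these data, passing the limit was not always enough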
# Yeast growth inh: chemicals that inhibit yeast BB579 growth in restrictive medium (lifespan-shortening candidates). S. cerevisiae BB579 growth, OD615, 48 h. inhibition, % at 10 µM. actives 0.51% (n = 140,000);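 active means inhibition above a set limit, 3 SD over the mean compound inhibition, cut at about 44% in these data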
#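 Test system: DeaD yeast strain BB579 / Buffer or medium: restrictive glucose-based CSMM-D medium / Doses: single 10 µM dose / Schedule: 4 h cell preincubation, 48 h compound exposure, 30 °C humidified / Technique: culture absorbance at 615 nm / Controls: amphotericin B positive control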
# Measles CPE: protection of cells from measles virus; Measles virus-infected cells, CPE protection, absorbance; protection (pct of control), % at 4 µM; actives 1.5% (n = 140,000); AID 841; in the data active means protection mostly above about 24%, no sharp cut-off; inactive means mostly below about 26%
# Yeast lifespan up: extends the lifespan of yeast | actives 0.68% (n = 130,000) | inhibition of the nicotinamide effect, % at 10 µM | S. cerevisiae growth with nicotinamide, OD615; deaD strain in restrictive glucose medium;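 active means inhibition above a set limit, placed 3 SD over the median of all compounds, cut at about 26% in these data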;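 further: 0% = nicotinamide-treated wells and 100% = cells grown without nicotinamide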
#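 Assay system: DeaD-strain S. cerevisiae. Medium: CSMM-D glucose medium, restrictive. Reagent: nicotinamide, 1.5 mM, co-present with compound. Compound: 10 µM single point, 0.25% DMSO. Schedule: culture preincubation 4 h, compound exposure 48 h, both 30 °C. Detection: absorbance at 615 nm.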
# Numbers without * were called inactive; nt = not tested or not shown.
SMILES,MDM2 E3 inh,RAM network inh,Insulin prom inh,Yeast growth inh,Measles CPE,Yeast lifespan up
NS(=O)(=O)c1ccc(N=Cc2c(O)n(C3CCCCC3)c(=O)n(C3CCCCC3)c2=O)cc1,-74,0,nt,-49,23,33*
O=P(NC(c1ccccc1)c1ccccc1)(Oc1ccccc1)Oc1ccccc1,-18,9.3*,-33,-25,23,7
O=C1c2ccccc2C(=O)N1Cc1nc2ccccc2c(=O)n1-c1cccnc1,9,1,-37,-10,13,-11
Cc1ccc(N2C(=O)NC(=O)/C(=C\C=C\c3ccco3)C2=O)cc1C,53*,4,-26,-28,6,29*
c1ccc(Cn2ccnc2)cc1,nt,0,43,-16,31,9
CC(=NCCCn1ccnc1)c1c(O)n(C2CCCCC2)c(=O)[nH]c1=O,-7,nt,nt,nt,nt,nt
CCN(CC)CCOC(=O)c1ccc(N=Cc2c(O)[nH]c(=O)[nH]c2=O)cc1,-18,1,-16,21,60*,-18
CCCCn1c(=O)c(C(=O)NCc2ccncc2)c(O)c2ccccc21,-11,0,-24,46*,12,-11
Cc1c(C(c2ccc(F)cc2)c2c(O)c3ccccc3oc2=O)c(=O)n(-c2ccccc2)n1C (centres undefined),1,4,-36,-63,6,13
O=P(Nc1ccccc1)(Nc1ccccc1)Oc1cccc(Cl)c1,-5,0,nt,5,3,-4
Cc1ccc2nc3c(cc2c1)CC1(C(=O)N(C)C(=O)N(C)C1=O)C1COCCN31 (centres undefined),0,0,nt,-20,6,4
O=C1c2ccccc2C(=O)N1Cc1nc2ccccc2c(=O)n1-c1ccc(Br)cn1,-1,6,33,-44,3,77*
COc1ccccc1OCC(=O)Nc1ccc(Cl)cc1C(=O)c1ccccc1,-5,6,-79,-42,2,1
CCN(CC)c1ccc(CNCCc2ccccc2F)cc1,-4,1,nt,nt,nt,nt
Fc1ccc(C2=CCN(C(c3cccs3)c3nnnn3CCc3ccccc3)CC2)cc1 (centres undefined),-12,10*,-43,-20,5,-12
O=C1CC(c2ccccc2)CC(O)=C1C=NCCN1CCN(C(=O)Cc2ccccc2)CC1 (centres undefined),-20,0,-33,-60,7,82*
CNC(=O)Oc1ccc(N(C)C)cc1C(C)C,-8,nt,nt,nt,nt,nt
C=C1C(=O)O[C@@H]2C[C@@H](C)[C@@H]3C4OC4C(=O)[C@@]3(C)[C@@H](O)[C@H]12 (some centres undefined),31*,nt,nt,nt,nt,nt
Cc1cc([N+](=O)[O-])c2ccccc2[n+]1[O-],-15,nt,nt,nt,nt,nt
NC(=O)c1cn(C2OC(CO)C(O)C2O)c2ncnc(N)c12 (centres undefined),-27,1,64*,-30,27,-1
O=C1NC(=O)N(CCc2ccc(F)cc2)C(=O)/C1=C\C=C\c1ccccc1,50*,5,-20,nt,nt,nt
Cc1ccc(/C=C2\C(=O)NC(=O)N(CCc3ccc(F)cc3)C2=O)o1,-1,7,26,-37,12,39*
O=C(C1CCC(=O)N1C1CCCC1)N1CCC2(CC1)OCCO2 (centres undefined),-10,-1,20,-25,11,-18
CN1/C(=C\C=C\C2=[N+](C)c3ccc4ccccc4c3C2(C)C)C(C)(C)c2ccccc21,-64,-1,-151,87*,2,-23
Cc1cccc(N2C(=O)NC(=O)/C(=C\c3cccn3-c3ccc(Cl)cc3)C2=O)c1,40*,4,-52,-36,7,2
SMILES,MDM2 E3 inh,RAM network inh,Insulin prom inh,Yeast growth inh,Measles CPE,Yeast lifespan up
Clc1ccc(CSC(Cn2ccnc2)c2ccc(Cl)cc2Cl)cc1 (centres undefined),nt,-2,-62,98*,41,-9
CCC(C)(C)n1nnnc1C(c1cccs1)N1CC=C(c2ccc(F)cc2)CC1 (centres undefined),-12,5,-7,-72,8,23
CN(C(=O)Oc1ccc(C(=O)c2ccc(Cl)cc2)cc1)c1ccccc1,4,8.4*,-3,-25,10,5
C1=C(CCNCc2ccccc2)CCCC1,-26,3,-11,-7,35*,6
C/C(=N\N1CCCCCC1)c1c(O)n(-c2ccccc2C)c(=O)[nH]c1=O,-3,nt,nt,nt,nt,nt
CCOC(=O)c1ccc(N=Cc2c(O)n(-c3ccccc3F)c(=S)[nH]c2=O)cc1,10,5,3,-17,18,1
O=C(Oc1c(Cl)cc(Cl)c2ccccc12)N1CCCCC1,3,10*,-107,-31,12,-7
COc1ccc(C(c2c(O)c3ccccc3oc2=O)c2c(C)n(C)n(-c3ccccc3)c2=O)cc1 (centres undefined),8,5,64*,-70,4,7
COc1ccc(CN2C(=O)NC(=O)/C(=C/c3ccc([N+](=O)[O-])o3)C2=O)cc1,-19,3,-60,nt,nt,nt
COc1ccc(C2SCC(=O)Nc3c2c(=O)[nH]n3C2CCCCCC2)cc1OC (centres undefined),-16,-1,-4,-18,7,29*
COc1ccc2nc3oc(C(=O)N4CCC5(CC4)OCCO5)cc3cc2c1,-2,1,67,nt,nt,nt
CN(C)Cc1ccccc1OC(=O)N(C)C,-9,0,73,-14,7,0
Cc1sc2c(c1C)C(c1ccc(C(C)(C)C)cc1)=NCC(=O)N2CC(=O)Nc1nccs1,-13,0,-48,-64,54*,-5
N#CC12CNCC1CN=N2 (centres undefined),-1,nt,nt,nt,nt,nt
O=C(c1ccc(-c2ccccc2)cc1)C1CCCN(Cc2ccn[nH]2)C1 (centres undefined),-12,1,-30,nt,nt,nt
Cc1nn(Cc2ccccc2)c(Cl)c1C(=O)NC1CCCc2ccccc21 (centres undefined),-12,3,-32,-10,1,11
CN1CCN2c3ccc(N)cc3CC3(C(=O)NC(=O)NC3=O)C2C1 (centres undefined),-2,nt,nt,nt,nt,nt
C=CCN(CC#CCOc1ccccc1OC)CC=C,nt,2,nt,nt,nt,nt
CC(C)OCCCNC(=O)c1c(N)n(Cc2cccs2)c2nc3ccccc3nc12,-1,9.3*,nt,-1,3,-5
Fc1ccc(CNCCc2ccccc2)cc1,-6,2,-64,nt,nt,nt
CC(C)c1oc(=O)cc2c1[C@@H](O)[C@H]1OC(=O)[C@@]3(C)C[C@@H](O)[C@@H](O)[C@@]2(C)C13 (some centres undefined),nt,0,-45,15,30,1
CCOC(=O)C(O)(c1ccc(NC(=O)c2ccc(Cl)c(Cl)c2)cc1)C(F)(F)F (centres undefined),-15,nt,nt,nt,nt,nt
O=C(C1CC(=O)N(C2CCCCCCC2)C1)N1CCC2(CC1)OCCO2 (centres undefined),0,1,74*,-22,7,-6

# Bioassay records from PubChem.
